The subject of assay [1] is HCT116 (colon carcinoma) cells. The assay is described as follows: Trypan blue exclusion cell growth inhibition, HCT116. Type of assay: cell-based, human. The method, boiled down:
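HCT116 cells were grown in RPMI 1640 + 10% FBS at 37 °C, humidified 5% CO2, and seeded at 1 × 10⁴ cells/well with test compound. After 48 h, cells were mixed 1:1 with 0.4% trypan blue and counted on a haemocytometer, in triplicate. Points are means of four samples over three experiments. IC50/IC75/IC90 came from sigmoidal fits. Selectivity = IC50 in […] ÷ IC50 in cancer cells.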

A further assay deals with plasmid (pBR322) DNA. Nature of the assay: Electrophoresis mobility shift assay with plasmid DNA. Conditions: metal/DNAbp ratios 0.25-2.0; 37 °C, 20 h. Type of assay: binding. The method, boiled down:
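pBR322 plasmid DNA (20 µg/mL) in 5 mM Tris/HCl, 50 mM NaClO4, pH 7.39, was incubated with test compound at metal complex:DNA bp ratios of […], 37 °C, 20 h, in the dark. Free DNA and cisplatin-treated DNA served as controls. Samples ran on 1% agarose in TAE, 80 V for 1.5 h, then were GelRed-stained 30 min.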

Another assay concerns the target cytochrome c (Equus caballus, UniProt P00004). Nature of the assay: ESI-MS metallodrug-protein interaction, cytochrome c. The format is binding. Conditions: 3:1 metal/protein, 24 h RT, 20 mM ammonium acetate pH 6.8. Summed up:
(§1)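 Each protein (100 µM) in 20 mM ammonium acetate, pH 6.8, was mixed with test compound at a 3:1 metal/protein ratio and held 24 h at RT. Samples were diluted 20-fold with water and infused directly at 5 µl/min into an ESI Orbitrap (spray 3.1 kV, capillary 45 V, 220 °C, resolution 100,000 at m/z 400). Monoisotopic and average masses were obtained by deconvolution.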

Another assay addresses T1, RNase A (Bos taurus, UniProt P61823).
T1 sequence (P61823 27-150): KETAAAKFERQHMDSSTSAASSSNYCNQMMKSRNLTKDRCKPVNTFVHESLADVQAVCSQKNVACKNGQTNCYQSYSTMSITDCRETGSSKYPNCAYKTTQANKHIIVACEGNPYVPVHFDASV
The assay is described as follows: ESI-MS metallodrug-protein interaction, RNase. Type of assay: binding. The settings on record: 3:1 metal/protein, 24 h RT, 20 mM ammonium acetate pH 6.8. Summed up:
as §1

SMILES strings stand for the structures.

Sequence of cytochrome c (P00004 whole entry, the tested form may be a part): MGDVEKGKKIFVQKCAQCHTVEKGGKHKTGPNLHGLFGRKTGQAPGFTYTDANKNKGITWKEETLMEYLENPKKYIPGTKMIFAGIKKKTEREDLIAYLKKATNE

Regarding `Cc1ccc(C(C)C)cc1.Cc1ccc(C(C)C)cc1.[Cl][Ru][Cl].[Cl][Ru][Cl]` [a (Ru), [Ru(p-cymene)Cl(µ-Cl)]2], the “IC75 HCT116” value in assay [1] (48 h incubation, compounds dissolved in DMSO (1%), Trypan blue) came to 313.3 ± 7.1 µM. Also, the “Calculated tumour selectivity (IC50 L929/IC50 HCT116)” value in assay [1] (IC50 normal cells divided by IC50 cancer cells) is recorded as 3.3. Also, in the assay on plasmid (pBR322) DNA, the “Effect on mobility of supercoiled form (Form I) of plasmid DNA” value is “did not affect the mobility”. For the same compound, the “Interaction with cytochrome c (ESI-MS adducts)” value on cytochrome c is recorded as “protein binding of a Ru(p-cymene) fragment”. Moreover, the “Interaction with RNase (ESI-MS adducts)” value at RNase A was “protein binding of a Ru(p-cymene) fragment”.

These data come from PMC4464950 (Dalton transactions (Cambridge, England : 2003), 2015).
